Experimental data: ChEMBL document CHEMBL1127414 (J Med Chem, 1994)
In brackets after ≈: the same amount, converted by molar mass. Activity calls are given as the source filed them. The rule behind the calls is not given here.

Key:
[1] = molecular target: T1, Squalene synthase (Mus musculus) (UniProt P53798); assay: Tested for the effective dose required for the incorporation of [5-3H]-mevalonolactone into cholesterol by in vivo mouse assay by peroral administration; assay type: functional, organism-based
T1 sequence (whole entry): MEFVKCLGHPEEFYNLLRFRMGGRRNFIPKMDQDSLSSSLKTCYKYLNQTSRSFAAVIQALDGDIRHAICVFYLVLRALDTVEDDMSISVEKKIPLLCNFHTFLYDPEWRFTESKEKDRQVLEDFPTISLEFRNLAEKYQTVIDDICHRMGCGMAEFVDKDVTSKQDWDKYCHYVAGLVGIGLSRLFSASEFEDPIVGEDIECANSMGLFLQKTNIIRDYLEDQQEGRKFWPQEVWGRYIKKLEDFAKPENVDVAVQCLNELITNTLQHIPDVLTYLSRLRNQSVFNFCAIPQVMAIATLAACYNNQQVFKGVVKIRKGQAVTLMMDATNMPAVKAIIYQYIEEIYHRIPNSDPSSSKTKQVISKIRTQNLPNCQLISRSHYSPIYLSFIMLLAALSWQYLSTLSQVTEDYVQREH
Outline: (§1)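 Female Swiss Webster mice (~25 g), six per group, dosed po by gavage with inhibitor suspended in 5% emulphor. 30 min later, 0.5 μCi/mouse [5-3H]mevalonolactone in saline given sc. Livers removed 30 min after that and saponified in KOH/EtOH overnight at 55 °C, then petroleum-ether extracted. Nonsaponifiable dpm counted. Compounds first tested at a single dose (typically 12 or 24 mg/kg).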

Squalene synthase [2] = molecular target: T2, Squalene synthase (Rattus norvegicus, UniProt Q02769); assay: Concentration required for inhibition of rat liver squalene synthase enzyme at 161 nM; Not active
T2 sequence (Q02769 whole entry): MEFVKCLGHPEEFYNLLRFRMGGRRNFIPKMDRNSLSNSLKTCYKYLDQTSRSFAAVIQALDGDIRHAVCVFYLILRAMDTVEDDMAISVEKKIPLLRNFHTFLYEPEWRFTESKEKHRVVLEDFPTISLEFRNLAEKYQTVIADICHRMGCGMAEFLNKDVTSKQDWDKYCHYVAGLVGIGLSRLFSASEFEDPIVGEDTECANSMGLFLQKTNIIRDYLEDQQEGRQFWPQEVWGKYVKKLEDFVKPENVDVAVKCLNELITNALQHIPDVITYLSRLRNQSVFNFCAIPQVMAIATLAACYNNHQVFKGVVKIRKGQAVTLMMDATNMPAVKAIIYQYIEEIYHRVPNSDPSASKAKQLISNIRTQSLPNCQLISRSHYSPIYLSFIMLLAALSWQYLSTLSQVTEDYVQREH

Mus musculus [3] = assay: Tested for its ability to inhibit the incorporation of [5-3H]-mevalonolactone into cholesterol by in vivo mouse assay by peroral administration at a dose of 12 mg/kg; assay type: functional; details: route oral; outline: as §1
Cryptococcus neoformans [4] = assay: Concentration required to inhibit growth of MY 1051 strain of Cryptococcus neoformans; assay type: functional
Outline: (§2)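 Broth microdilution against a panel of clinically relevant fungal strains. Read-out was the minimum fungicidal concentration in μg/mL.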

Aspergillus fumigatus = assay: Concentration required to inhibit growth of MF 4839 strain of Aspergillus fumigatus; assay type: functional; outline: as §2
Squalene synthase [5] = molecular target: T2, Squalene synthase; assay: Tested for inhibition against squalene synthase enzyme in rat liver
HepG2 [6] = assay: Concentration required to inhibit cholesterol synthesis in Hep G2 cells relative to control (IC50 of L-694,599); assay type: functional, Homo sapiens
Outline: (§3)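 Hep G2 cells held 2 days in lipoprotein-depleted FBS to stimulate sterol synthesis, then given inhibitor in serum-free medium for 2 h. 15 μCi [5-3H]mevalonate (0.2 mCi/mmol) added for 1 h. Cells washed and saponified, and radioactivity counted by scintillation.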

Candida tropicalis = assay: Concentration required to inhibit growth of MY 1012 strain of Candida tropicalis; assay type: functional; outline: as §2
Candida albicans [7] = assay: Concentration required to inhibit growth of MY 1750 strain of Candida albicans; assay type: functional; outline: as §2
[8] = molecular target: T3, Squalene synthase (Rattus norvegicus) (UniProt Q02769); assay: concentration required to inhibit rat liver squalene synthase enzyme relative to control (L-694,599)
T3 sequence (whole entry): T2 sequence (Q02769 whole entry)
Outline: (§4)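 Enzyme from rat liver. […] Inhibitors added in DMSO (0.3% final) as 3-fold serial dilutions, usually up to 30 ng/mL (about 40 nM). IC50 read from % inhibition vs log concentration.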

Candida parapsilosis = assay: Concentration required to inhibit growth of MY 1010 strain of Candida parapsilosis; assay type: functional; details: Lodderomyces parapsilosis; outline: as §2
[9] = test system: squalene synthase (Saccharomyces cerevisiae); assay: compound required to inhibit 50% activity of yeast squalene synthase enzyme relative to control (L-694,599).
HepG2 [10] = assay: Concentration required to inhibit cholesterol synthesis in Hep G2 cells; assay type: functional, cell-based; details: Homo sapiens; outline: as §3
Cryptococcus neoformans [11] = assay: Concentration required to inhibit growth of MY 2061 strain of Cryptococcus neoformans; assay type: functional; outline: as §2
Mus musculus [12] = assay: (§5) Tested for its ability to inhibit the incorporation of [5-3H]-mevalonolactone into cholesterol by in vivo mouse assay by peroral administration at a dose of 40 mg/kg; assay type: functional; details: route oral; outline: as §1
Candida albicans [13] = assay: Concentration required to inhibit growth of MY 1055 strain of Candida albicans; assay type: functional; outline: as §2
Trichophyton benhamiae = assay: Concentration required to inhibit growth of MF 4864 strain of Trichophyton mentagrophytes; assay type: functional, Arthroderma benhamiae; outline: as §2
Squalene synthase [14] = molecular target: T2, Squalene synthase; assay: Concentration required for inhibition of rat liver squalene synthase enzyme at 161 nM; NA = not active
Mus musculus [15] = assay: as §5; assay type: ADME, organism-based; design: dose 40 mg/kg, route oral; details: po; outline: as §1
Mus musculus [16] = assay: Tested for its ability to inhibit the incorporation of [5-3H]-mevalonolactone into cholesterol by in vivo mouse assay by peroral administration not active at dose 40 mg/kg; NA = Not active; assay type: functional, organism-based; design: dose 40 mg/kg; outline: as §1
Mus musculus [17] = assay: Tested for its ability to inhibit the incorporation of [5-3H]-mevalonolactone into cholesterol by in vivo mouse assay by peroral administration at dose 100 mg/kg; assay type: functional; details: route oral; outline: as §1
HepG2 [18] = assay: Concentration of compound required to inhibit cholesterol synthesis in Hep G2 cells relative to control (IC50 of L-694,599); assay type: functional, Homo sapiens; outline: as §3
[19] = molecular target: T3, Squalene synthase (Rattus norvegicus); assay: Concentration required to inhibit rat liver squalene synthase enzyme relative to control (L-694,599); outline: as §4

**Q.** How did the ED50 [1] turn out when `C=C(CCC12OC(C(=O)O)C(O)(C(=O)O)C(C(=O)O)(O1)[C@H](OC(=O)CCCN)[C@H]2O)[C@@H](OC(C)=O)[C@H](C)Cc1ccccc1` (stereo not given in full) was run?
**A.** Its ED50 is over 12 mg/kg.

**Q.** What about the IC50 (Squalene synthase [2]) of the same compound?
**A.** The IC50 was “Not Active”.

**Q.** What about the inhibition in vivo at 12 mg/kg (Mus musculus [3]) of the same compound?
**A.** The inhibition in vivo at 12 mg/kg was 0%.

**Q.** What does the source list for `C=C(CCC12OC(C(=O)O)C(O)(C(=O)O)C(C(=O)O)(O1)[C@H](OCCCCCCCCCCCC)[C@H]2O)[C@@H](OC(C)=O)[C@H](C)Cc1ccccc1` (stereo not given in full)?
**A.** MFC (Cryptococcus neoformans [4]): 0.5 µg/mL (≈ 0.707 µM); MFC (Aspergillus fumigatus): 0.5 µg/mL (≈ 0.707 µM); IC50 (Squalene synthase [5]): 120 pM; Relative activity (HepG2 [6]): 5.62; MFC (Candida tropicalis): 64 µg/mL (≈ 90.5 µM); MFC (Candida albicans [7]): 32 µg/mL (≈ 45.3 µM); Relative activity [8]: 2.5; MFC (Candida parapsilosis): 8 µg/mL (≈ 11.3 µM); Relative activity [9]: 9.26; IC50 (HepG2 [10]): 1.6 µM; MFC (Cryptococcus neoformans [11]): 0.12 µg/mL (≈ 0.17 µM); inhibition in vivo at 40 mg/kg (Mus musculus [12]): 26%; MFC (Candida albicans [13]): 4 µg/mL (≈ 5.66 µM); MFC (Trichophyton benhamiae): 1 µg/mL (≈ 1.41 µM)

**Q.** `C=C(CCC12OC(C(=O)O)C(OCCCCCCCCCCCCCC)(C(=O)O)C(C(=O)O)(O1)[C@H](OCCCCCCCCCCCCCC)[C@H]2O)[C@@H](OC(C)=O)[C@H](C)Cc1ccccc1` (stereo not given in full) was tested. Which IC50 (Squalene synthase [14]) did it give?
**A.** Its IC50 is “Not Active”.

**Q.** Which results are given for `C=C(CCC12OC(C(=O)O)C(O)(C(=O)O)C(C(=O)O)(O1)[C@H](OC(=O)OCCCCCCCCCCCC)[C@H]2O)[C@@H](OC(C)=O)[C@H](C)Cc1ccccc1` (stereo not given in full)?
**A.** IC50 (Squalene synthase [5]): 190 pM; Relative activity (HepG2 [6]): 4.36; Relative activity [8]: 0.47; IC50 (HepG2 [10]): 1.9 µM; inhibition at 40 mg/kg (Mus musculus [15]): 5%

**Q.** For `C=C(CCC12OC(C(=O)O)C(OCCC)(C(=O)O)C(C(=O)O)(O1)[C@H](O)[C@H]2O)[C@@H](OC(C)=O)[C@H](C)Cc1ccccc1` (stereo not given in full), which IC50 (Squalene synthase [2]) is on record?
**A.** Its IC50 is “Not Active”.

**Q.** Which MFC (Cryptococcus neoformans [4]) does the source give for `C=C(CCC12OC(C(=O)O)C(O)(C(=O)O)C(C(=O)O)(O1)[C@H](OC(=O)/C=C/[C@@H](C)C[C@@H](C)CC)[C@H]2O)[C@@H](OC(C)=O)[C@H](C)Cc1ccccc1` (stereo not given in full) [ZARAGOZIC ACID A] here?
**A.** The MFC was 1 µg/mL (≈ 1.45 µM).

**Q.** And the MFC (Aspergillus fumigatus)?
**A.** Its MFC is 32 µg/mL (≈ 46.3 µM).

**Q.** What about the inhibition (Mus musculus [16]) of the same compound?
**A.** The inhibition was “inactive”.

**Q.** And the MFC (Candida tropicalis)?
**A.** The MFC was 2 µg/mL (≈ 2.9 µM).

**Q.** And the MFC (Candida albicans [7])?
**A.** Its MFC is 8 µg/mL (≈ 11.6 µM).

**Q.** What about the MFC (Candida parapsilosis) of the same compound?
**A.** The MFC was 8 µg/mL (≈ 11.6 µM).

**Q.** What about the IC50 (HepG2 [10]) of the same compound?
**A.** The IC50 was 6 µM.

**Q.** What about the MFC (Cryptococcus neoformans [11]) of the same compound?
**A.** Its MFC is 1 µg/mL (≈ 1.45 µM).

**Q.** What about the inhibition in vivo at 100 mg/kg (Mus musculus [17]) of the same compound?
**A.** Its inhibition in vivo at 100 mg/kg is 50%.

**Q.** And the MFC (Candida albicans [13])?
**A.** Its MFC is 16 µg/mL (≈ 23.2 µM).

**Q.** And the MFC (Trichophyton benhamiae)?
**A.** Its MFC is 4 µg/mL (≈ 5.79 µM).

**Q.** With `C=C(CCC12OC(C(=O)O)C(O)(C(=O)O)C(C(=O)O)(O1)[C@H](OCCCCCCCCCCCOc1ccccc1)[C@H]2O)[C@@H](OC(C)=O)[C@H](C)Cc1ccccc1` (stereo not given in full) as the compound, how does the IC50 (Squalene synthase [5]) read?
**A.** The IC50 was 60 pM.

**Q.** And the Relative activity (HepG2 [18])?
**A.** The Relative activity was 6.38.

**Q.** What about the IC50 (HepG2 [10]) of the same compound?
**A.** The IC50 was 1.3 µM.

**Q.** What about the Relative activity [19] of the same compound?
**A.** The Relative activity was 2.

**Q.** With `C=C(CCC12OC(C(=O)O)C(OCCC)(C(=O)O)C(C(=O)O)(O1)[C@H](OCCC)[C@H]2O)[C@@H](OC(C)=O)[C@H](C)Cc1ccccc1` (stereo not given in full) as the compound, how does the IC50 (Squalene synthase [2]) read?
**A.** Its IC50 is “Not Active”.
